Assay results collected from several papers.
Protocols differ between the studies behind these lines. Converted amounts (≈) assume the structure as drawn.
Organism: Candida albicans
Read-out: microbial growth

| SMILES | assay | test system | setting | quantity | value |
| --- | --- | --- | --- | --- | --- |
| O=C1C(Br)=C(Br)C(=O)c2ccccc21 | broth dilution | ATCC60193 | 24 h | MIC | 3.12 µg/mL (≈ 9.89 µM) |
| Cc1nn(-c2ccccc2)c2c1C(c1cncs1)N(C(=O)c1ccncc1)N2 (centres unmarked) | – | MTCC183 | – | MIC | > 100 µg/mL |
| CC(C)NCC(COc1cccc2ccccc12)OC(=O)C=Cc1ccc(O)c(O)c1 (centres unmarked) | broth dilution | SC5314 | – | MIC | 16 µg/mL (≈ 38 µM) |
| Cc1c(C(N)=S)c(N)n(N)c(=O)c1C#N | well diffusion | ATCC10231 | 500 µg/mL | inhibition zone | 19 mm |
| Cc1nn(-c2ccccc2)c2c1C(c1ccco1)N(C(=O)c1ccncc1)N2 (centres unmarked) | – | MTCC183 | – | MIC | > 100 µg/mL |
| Cc1c(C(N)=O)c(N)n(N)c(=O)c1C#N | well diffusion | ATCC10231 | 500 µg/mL | inhibition zone | 12 mm |
| Cc1nn(-c2ccccc2)c2c1C(c1ccc(N(C)C)cc1)N(C(=O)c1ccncc1)N2 (centres unmarked) | – | MTCC183 | – | MIC | 32 µg/mL (≈ 75.4 µM) |
| O=C(C=Cc1ccc(O)c(O)c1)Oc1cccc2cccnc12 | broth dilution | SC5314 | – | MIC | 16 µg/mL (≈ 52.1 µM) |
| CC(C)=CCCC(C)=CC1c2c(C)nn(-c3ccccc3)c2NN1C(=O)c1ccncc1 (centres unmarked) | – | MTCC183 | – | MIC | 32 µg/mL (≈ 74.8 µM) |
| CN(C)c1ccc(-c2c(C(N)=S)c(N)n(N)c(=O)c2C#N)cc1 | well diffusion | ATCC10231 | 500 µg/mL | inhibition zone | 17 mm |
| Cc1nn(-c2ccccc2)c2c1C(c1c[nH]c3ccccc13)N(C(=O)c1ccncc1)N2 (centres unmarked) | – | MTCC183 | – | MIC | 32 µg/mL (≈ 76.1 µM) |
| O=C(C=Cc1ccc(O)c(O)c1)Oc1ccccc1 | broth dilution | SC5314 | – | MIC | 32 µg/mL (≈ 125 µM) |
| CC(=O)N1CCN(c2ccc(OCC3COC(Cn4ccnc4)(c4ccc(Cl)cc4Cl)O3)cc2)CC1 (centres unmarked) | well diffusion | ATCC10231 | 500 µg/mL | inhibition zone | 24 mm |
| O=C(C=Cc1ccc(O)c(O)c1)OCCc1ccccc1 | broth dilution | SC5314 | – | MIC | 8 µg/mL (≈ 28.1 µM) |
| OC(Cn1cncn1)(Cn1cncn1)c1ccc(F)cc1F | broth dilution | SC5314 | 48 h | MIC50 | 0.8 µM (≈ 0.245 µg/mL) |
| Nc1ccccc1OC(=O)C=Cc1ccc(O)c(O)c1 | broth dilution | SC5314 | – | MIC | 8 µg/mL (≈ 29.5 µM) |
| N#Cc1c(-c2ccc(Cl)cc2Cl)c(C(N)=S)c(N)n(N)c1=O | well diffusion | ATCC10231 | 500 µg/mL | inhibition zone | 13 mm |
